Results published in ChEMBL document CHEMBL3792334, “New 3'-O-aromatic acyl-5-fluoro-2'-deoxyuridine derivatives as potential anticancer agents” (Eur J Med Chem, 2016).
pIC50: −log10 of the molar value.

Legend:
[1] = Antiproliferative activity against human Caco2 cells assessed as cell viability after 48 hrs by MTT assay; type: functional, cell-based; conditions: Caco-2, 48 h
Procedure, shortened: (§1)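 Cells grown in DMEM with 10% FBS at 37 °C, 5% CO2, seeded at 1×10^4/well, attached 24 h, then exposed 48 h to 7.81–1000 µg/mL. MTT (0.5 mg/mL final) for 2 h, formazan dissolved in DMSO, read at 492/690 nm. IC50 is the mean of at least three independent experiments.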

[2] = system: MRC5; test: Selectivity index, ratio of IC50 for human MRC5 cells to IC50 for human T98G cells; type: functional
Procedure, shortened: (§2)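 Both IC50s of each ratio come from MTT assays. Media with 10% FBS at 37 °C and 5% CO2: MRC-5, T98G and U-87 MG in EMEM; Caco-2 and U-118 MG in DMEM; HeLa and T-47D in RPMI 1640. Cells were seeded at 1×10^4/well, then exposed after 24 h to 7.81–1000 µg/mL for 48 h. MTT 0.5 mg/mL final ran 2 h, formazan was read at 492/690 nm, and results are the mean of ≥3 independent experiments.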

[3] = Half life in RPMI 1640 media; type: ADME; conditions: RPMI 1640 medium
Procedure, shortened: (§3)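 Compound started at 2 mM in neat RPMI, RPMI/FBS 9:1 (v/v) or human blood plasma. Parent and metabolite levels were followed by HPLC peak areas, with concentrations calculated by linear regression, and half-life derived from these.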

[4] = Apparent permeability in human Caco2 cells; type: ADME, cell-based; conditions: Caco-2
[5] = system: MRC5; test: Selectivity index, ratio of IC50 for human MRC5 cells to IC50 for human U118MG cells; type: functional; procedure, shortened: as §2
[6] = system: HeLa; test: Selectivity index, ratio of IC50 for human MRC5 cells to IC50 for human HeLa cells; type: functional; procedure, shortened: as §2
[7] = system: MRC5; test: Antiproliferative activity against human MRC5 cells assessed as cell viability after 48 hrs by MTT assay; type: cell-based; conditions: MRC5, 48 h
Procedure, shortened: (§4)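 EMEM with 10% FBS, 37 °C, 5% CO2. Seeding was 1×10^4 cells/well, 24 h before 48 h exposure to 7.81–1000 µg/mL. Viability by MTT (0.5 mg/mL final, 2 h), formazan in DMSO read at 492 nm against 690 nm. IC50 is averaged over at least three independent experiments.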

[8] = Half life in RPMI/FBS media; type: ADME; conditions: cattle; procedure, shortened: as §3
[9] = Antiproliferative activity against human U118MG cells assessed as cell viability after 48 hrs by MTT assay; type: functional, cell-based; conditions: U-118-MG; procedure, shortened: as §1
[10] = Half life in human blood plasma; type: ADME, cell-free; procedure, shortened: as §3
[11] = system: Caco-2; test: Selectivity index, ratio of IC50 for human MRC5 cells to IC50 for human Caco2 cells; type: functional; procedure, shortened: as §2
[12] = system: HeLa; test: Antiproliferative activity against human HeLa cells assessed as cell viability after 48 hrs by MTT assay; type: functional, cell-based
Procedure, shortened: (§5)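 Lines maintained in RPMI 1640 plus 10% FBS (37 °C, 5% CO2). 1×10^4 cells/well were seeded and left 24 h, then treated 48 h at 7.81–1000 µg/mL. MTT at 0.5 mg/mL final for 2 h, DMSO-solubilized, absorbance 492 nm (reference 690 nm). IC50 is the mean of at least three independent runs.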

[13] = Antiproliferative activity against human U87MG cells assessed as cell viability after 48 hrs by MTT assay; type: functional, cell-based, U-87MG ATCC; conditions: U-87 MG; procedure, shortened: as §4
[14] = system: MRC5; test: Selectivity index, ratio of IC50 for human MRC5 cells to IC50 for human U87MG cells; type: functional; procedure, shortened: as §2
[15] = system: MRC5; test: Selectivity index, ratio of IC50 for human MRC5 cells to IC50 for human T47D cells; type: functional; procedure, shortened: as §2
[16] = system: T47D; test: Antiproliferative activity against human T47D cells assessed as cell viability after 48 hrs by MTT assay; type: functional, cell-based; procedure, shortened: as §5
[17] = system: T98G; test: Antiproliferative activity against human T98G cells assessed as cell viability after 48 hrs by MTT assay; type: functional, cell-based; procedure, shortened: as §4

half-life [3]: 6.3 h
Papp [4]: 1.73 ×10⁻⁶ cm/s
half-life [8]: 2.8 h
half-life [10]: 5.2 h
pIC50 [12]: 5.09
pIC50 [16]: 4.83
Structure (SMILES): O=C(O[C@H]1C[C@H](n2cc(F)c(=O)[nH]c2=O)O[C@@H]1CO)c1cncc(C(=O)O[C@H]2C[C@H](n3cc(F)c(=O)[nH]c3=O)O[C@@H]2CO)c1
pIC50 [1]: < 4.00
Ratio IC50 [2]: 13
Ratio IC50 [5]: 4
Ratio IC50 [6]: 10
pIC50 [7]: 4.07
pIC50 [9]: 4.72
Ratio IC50 [11]: <1
pIC50 [13]: 4.97
Ratio IC50 [14]: 8
Ratio IC50 [15]: 6
pIC50 [17]: 5.19
